Activity calls are given as the source filed them. No cut-off for these calls is given here.

We go through 17 molecules from ChEMBL document CHEMBL1817610, “Synthesis and SAR requirements of adamantane-colchicine conjugates with both microtubule depolymerizing and tubulin clustering activities” (Bioorg Med Chem, 2011).

Assay [1] relates to A549. The assay is described as follows: Effect on microtubule network in human A549 cells assessed as microtubule depolymerization and tubulin clustering at 1 uM after 8 hrs by immunofluorescence microscopic analysis. It is filed as functional, cell-based. An outline of the steps: (§1)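 A549 cells grown on 11 mm glass coverslips at 2 × 10⁴ cells each. Exposure to compounds at 1 and 5 µM for 8 h at 37 °C, 5% CO2, with 0.5% DMSO as negative control. Cells fixed in 4% paraformaldehyde and stained with mouse monoclonal anti-α-tubulin, then Alexa Fluor488 goat anti-mouse IgG (1:200). Fluorescence microscopy, effect scored semi-quantitatively by '+' grades.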

Assay [2] deals with A549. The assay is described as follows: Cytotoxicity against human A549 cells after 24 hrs by MTT assay. Type of assay: functional, cell-based. The conditions noted are these: A549, 24 h. An outline of the steps:
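A549 cells kept in DMEM with 10% FBS and 1% penicillin/streptomycin at 37 °C, 5% CO2, then seeded at 3 × 10³ per well. Exposure 24 h to test agents at 1–12000 nM (DMSO stocks; 0.4% DMSO negative control), 8 wells per concentration. Surviving cells counted by colorimetric MTT (5 mg/mL in PBS). EC50 averaged over three to six experiments.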
For orientation: Tetrazolium assays rely on reduction of a dye to a coloured formazan, in cell work by metabolically active cells.

Assay [3] has as its system A549. Kind of assay: Effect on microtubule network in human A549 cells assessed as microtubule depolymerization at 1 uM after 8 hrs by immunofluorescence microscopic analysis. Type of assay: functional, cell-based. An outline of the steps: as §1
Assay [4] concerns A549. The assay is described as follows: Effect on microtubule network in human A549 cells assessed as microtubule binding at 1 uM after 8 hrs by immunofluorescence microscopic analysis. It is filed as functional, cell-based.
Another assay concerns A549 (Homo sapiens). Kind of assay: Effect on microtubule network in human A549 cells assessed as tubulin clustering formation after 8 hrs by immunofluorescence microscopic analysis.
Assay [5] concerns A549. Kind of assay: Effect on microtubule network in human A549 cells assessed as microtubule depolymerization and tubulin clustering at 5 uM after 8 hrs by immunofluorescence microscopic analysis. Type of assay: functional, cell-based. An outline of the steps:
as §1

The species named for a further assay is Bos taurus. The assay is described as follows: Inhibition of bovine brain tubulin polymerization after 1 hr. An outline of the steps: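 Purified bovine brain tubulin polymerized with 10% DMSO present and test agent at 10 µM. Incubation 1 h, then preparations examined by Allen video-enhanced microscopy.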

Broadly, the EC50 is the concentration at which the effect is half-maximal. A high value points to lower potency in that assay. With `COc1cc2c(c(OC)c1OC)-c1ccc(OC)c(=O)cc1[C@@H](NC(=O)CCCCC(=O)OC1C3CC4CC(C3)CC1C4)CC2` (stereo not given in full), in the assay on A549 [1], the outcome was Active. The concentration for a half-maximal effect (EC50) in the assay on A549 [2] is 830 nM.
The corresponding values for `COc1cc2c(c(OC)c1OC)-c1ccc(OC)c(=O)cc1[C@@H](NC(=O)CCCCCCCC(=O)OC1C3CC4CC(C3)CC1C4)CC2` (stereo not given in full) are “Active” and 3800 nM.
`COc1cc2c(c(OC)c1OC)-c1ccc(OC)c(=O)cc1[C@@H](NC(=O)CCCCCC(=O)Oc1ccccc1)CC2` returned a half-maximal effective concentration (EC50) in the assay with A549 [2] of 5700 nM. For the same molecule, the result in the assay on A549 [3] was Active.
Turning to `CC(=O)O[C@H]1C(=O)[C@@]2(C)[C@H]([C@H](OC(=O)c3ccccc3)[C@]3(O)C[C@H](OC(=O)[C@H](O)[C@@H](NC(=O)c4ccccc4)c4ccccc4)C(C)=C1C3(C)C)[C@]1(OC(C)=O)CO[C@@H]1C[C@@H]2O` [PACLITAXEL], the EC50 with A549 [2] was found to be 4.6 nM. Further, the result with A549 [4] was Active.
In the case of `COc1cc2c(c(OC)c1OC)-c1ccc(OC)c(=O)cc1[C@@H](NC(=O)CCCCCCC(=O)OC1C3CC4CC1CC(OC(=O)[C@H](O)[C@@H](NC(=O)OC(C)(C)C)c1ccccc1)(C4)C3)CC2` (mixture of isomers), in the assay on A549 [1], the result was Active. In addition, the midpoint of the response in the assay on A549 [2], the EC50, lay at 2 nM.
`COc1cc2c(c(OC)c1OC)-c1ccc(OC)c(=O)cc1[C@@H](NC(C)=O)CC2` [COLCHICINE] returned a concentration for a half-maximal effect (EC50) in the assay with A549 [2] of 27 nM. The outcome with A549 [3] was Active.
Consider `COc1cc2c(c(OC)c1OC)-c1ccc(OC)c(=O)cc1[C@@H](NC(=O)CCCCCC(=O)OC1C3CC4CC(C3)CC1C4)CC2` (stereo not given in full), for which the outcome in the assay on A549 [1] and in the assay on A549 (Homo sapiens) was Active. In the assay on A549 [2], this molecule showed an EC50 of 6 nM.
Regarding `COc1cc2c(c(OC)c1OC)-c1ccc(OC)c(=O)cc1[C@@H](NC(=O)CCCCCC(=O)OC1CCCCC1)CC2`, in the assay with A549 [1], the result was Active. In the assay with A549 [2], this molecule displayed an EC50 of 4.8 nM.
Taken in the same sequence, the figures for `COc1cc2c(c(OC)c1OC)-c1ccc(OC)c(=O)cc1[C@@H](NC(=O)CCCCCCC(=O)OC1C3CC4CC(C3)CC1C4)CC2` (stereo not given in full) were “Active” and 5 nM.
Taken in the same sequence, the figures for `COc1cc2c(c(OC)c1OC)-c1ccc(OC)c(=O)cc1[C@@H](NC(=O)CCCCCC(=O)OC(C)C)CC2` were “Active” and 30 nM.
Molecule `COC(=O)CCCCCC(=O)N[C@H]1CCc2cc(OC)c(OC)c(OC)c2-c2ccc(OC)c(=O)cc21` came in with an EC50 in the assay with A549 [2] of 32 nM. Also, in the assay on A549 [3], the outcome was Active.
With `COc1cc2c(c(OC)c1OC)-c1ccc(OC)c(=O)cc1[C@@H](NC(=O)CCCCCC(=O)OC13CC4CC(CC(C4)C1)C3)CC2`, the outcome in the assay with A549 [1] was Active. In the assay on A549 [2], the response was half-maximal at 11 nM (EC50).
The corresponding values for `COc1cc2c(c(OC)c1OC)-c1ccc(OC)c(=O)cc1[C@@H](NC(=O)CCCCCCCCCCCOC(=O)[C@H](O)[C@@H](NC(=O)OC(C)(C)C)c1ccccc1)CC2` are “Active” and 41 nM.
On to `COc1cc2c(c(OC)c1OC)-c1ccc(OC)c(=O)cc1[C@@H](NC(=O)CCCCCCCC(=O)OC13CC4CC(CC(C4)C1)C3)CC2`, for which the EC50 in the assay on A549 [2] came to 29 nM. In other words, the double-digit nanomolar range.
`COc1cc2c(c(OC)c1OC)-c1ccc(OC)c(=O)cc1[C@@H](NC(=O)CCCCCC(=O)OC1C3CC4CC1CC(OC(=O)[C@H](O)[C@@H](NC(=O)OC(C)(C)C)c1ccccc1)(C4)C3)CC2` (mixture of isomers): the outcome with A549 [1] and in the assay with A549 [5] was Active. Also, the inhibition entry in the assay filed under Bos taurus is “Active”. Moreover, it took 73 nM to reach a half-maximal effect with A549 [2] (EC50).
In the assay on A549 [2], `COc1cc2c(c(OC)c1OC)-c1ccc(OC)c(=O)cc1[C@@H](NC(=O)CCCC(=O)OC1C3CC4CC(C3)CC1C4)CC2` (stereo not given in full) had an EC50 of 200 nM. The outcome with A549 [3] was Active.
The molecule `COc1cc2c(c(OC)c1OC)-c1ccc(OC)c(=O)cc1[C@@H](NC(=O)CCCC(=O)OC1C3CC4CC1CC(OC(=O)[C@H](O)[C@@H](NC(=O)OC(C)(C)C)c1ccccc1)(C4)C3)CC2` (mixture of isomers) returned an EC50 in the assay with A549 [2] of 220 nM.
